The values that follow come from the M2OR odorant receptor database.

What all share (settings): stereoisomer not certain
The target in one experiment is T1, UniProt Q8VGJ5.
T1 sequence (whole entry): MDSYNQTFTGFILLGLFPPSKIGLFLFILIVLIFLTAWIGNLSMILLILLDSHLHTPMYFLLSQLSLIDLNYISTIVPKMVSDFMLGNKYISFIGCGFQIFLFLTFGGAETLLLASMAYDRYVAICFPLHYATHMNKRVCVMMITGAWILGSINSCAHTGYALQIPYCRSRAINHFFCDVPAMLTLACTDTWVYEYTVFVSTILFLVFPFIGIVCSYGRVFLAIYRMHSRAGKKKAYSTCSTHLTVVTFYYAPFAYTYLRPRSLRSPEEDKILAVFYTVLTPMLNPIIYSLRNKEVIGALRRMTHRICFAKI
Put shortly:
(§1)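 Whether a receptor–molecule pair is responsive (active) rests on the original authors' judgment that its measured signal was statistically different from baseline. Pairs without that judgment are non-responsive (inactive). Sources used varied assay methods, commonly transient luciferase assays in mammalian cell lines.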

The target of the next experiment is T2, UniProt Q8VGL0.
T2 sequence (whole entry): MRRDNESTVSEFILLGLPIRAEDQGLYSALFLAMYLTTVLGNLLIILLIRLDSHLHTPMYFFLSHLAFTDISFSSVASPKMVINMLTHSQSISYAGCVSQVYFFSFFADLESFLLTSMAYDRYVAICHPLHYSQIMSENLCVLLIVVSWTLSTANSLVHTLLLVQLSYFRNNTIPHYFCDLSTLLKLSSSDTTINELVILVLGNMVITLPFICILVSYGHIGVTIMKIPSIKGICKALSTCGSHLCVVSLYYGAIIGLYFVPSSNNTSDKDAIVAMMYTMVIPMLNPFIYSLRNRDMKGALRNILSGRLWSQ
The procedure, abridged:
as §1

For another experiment, the target named is T3, UniProt Q8VGL7.
T3 sequence (whole entry): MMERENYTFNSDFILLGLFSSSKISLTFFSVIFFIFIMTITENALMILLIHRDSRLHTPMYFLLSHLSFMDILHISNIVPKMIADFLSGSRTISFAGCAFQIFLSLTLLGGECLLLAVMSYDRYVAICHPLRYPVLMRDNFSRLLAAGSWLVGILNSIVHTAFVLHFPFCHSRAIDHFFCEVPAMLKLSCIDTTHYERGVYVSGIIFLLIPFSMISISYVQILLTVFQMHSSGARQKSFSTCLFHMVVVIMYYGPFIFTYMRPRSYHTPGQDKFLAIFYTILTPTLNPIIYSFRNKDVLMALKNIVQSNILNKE
The procedure, abridged: as §1

The next experiment concerns the target T4, UniProt Q8VGM2.
T4 sequence (whole entry): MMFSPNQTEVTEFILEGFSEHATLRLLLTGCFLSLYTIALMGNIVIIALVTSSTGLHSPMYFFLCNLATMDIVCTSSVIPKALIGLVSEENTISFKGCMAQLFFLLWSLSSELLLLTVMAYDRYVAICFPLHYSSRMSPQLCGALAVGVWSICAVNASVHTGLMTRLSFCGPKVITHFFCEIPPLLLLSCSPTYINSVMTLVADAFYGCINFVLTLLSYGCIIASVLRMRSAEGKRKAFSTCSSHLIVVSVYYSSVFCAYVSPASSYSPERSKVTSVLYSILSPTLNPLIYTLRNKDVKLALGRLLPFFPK
Put shortly:
as §1

Another experiment has as its target T5, UniProt Q8VGP6.
T5 sequence (whole entry): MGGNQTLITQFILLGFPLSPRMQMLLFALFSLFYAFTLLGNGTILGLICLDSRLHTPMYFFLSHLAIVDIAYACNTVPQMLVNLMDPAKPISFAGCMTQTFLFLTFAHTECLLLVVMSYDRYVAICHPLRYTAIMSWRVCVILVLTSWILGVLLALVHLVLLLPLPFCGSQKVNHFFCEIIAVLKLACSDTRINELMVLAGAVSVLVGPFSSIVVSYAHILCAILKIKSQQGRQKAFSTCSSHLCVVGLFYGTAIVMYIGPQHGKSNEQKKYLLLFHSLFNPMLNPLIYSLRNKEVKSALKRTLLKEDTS
The procedure, abridged:
as §1

For the next experiment, the target named is T6, UniProt Q8VGQ3.
T6 sequence (whole entry): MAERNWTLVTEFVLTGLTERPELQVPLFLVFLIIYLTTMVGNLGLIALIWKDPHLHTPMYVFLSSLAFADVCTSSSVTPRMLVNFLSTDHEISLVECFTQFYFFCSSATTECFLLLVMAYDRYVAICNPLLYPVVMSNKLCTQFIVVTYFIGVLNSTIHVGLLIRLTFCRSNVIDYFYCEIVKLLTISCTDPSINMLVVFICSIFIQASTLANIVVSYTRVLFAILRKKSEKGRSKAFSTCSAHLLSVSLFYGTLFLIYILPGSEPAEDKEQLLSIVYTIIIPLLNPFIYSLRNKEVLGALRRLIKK
The procedure, abridged: as §1

The target of another experiment is T7, UniProt Q8VGT4.
T7 sequence (whole entry): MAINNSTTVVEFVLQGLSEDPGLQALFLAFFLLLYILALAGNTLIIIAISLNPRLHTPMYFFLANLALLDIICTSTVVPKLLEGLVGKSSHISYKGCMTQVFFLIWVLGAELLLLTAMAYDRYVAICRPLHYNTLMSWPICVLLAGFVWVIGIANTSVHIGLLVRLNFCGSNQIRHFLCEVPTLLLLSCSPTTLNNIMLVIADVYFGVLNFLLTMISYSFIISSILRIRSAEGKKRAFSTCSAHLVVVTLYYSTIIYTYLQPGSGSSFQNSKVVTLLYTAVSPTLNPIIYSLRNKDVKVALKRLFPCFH
The procedure, abridged: as §1

A further experiment concerns the target T8, UniProt Q8VGU3.
T8 sequence (whole entry): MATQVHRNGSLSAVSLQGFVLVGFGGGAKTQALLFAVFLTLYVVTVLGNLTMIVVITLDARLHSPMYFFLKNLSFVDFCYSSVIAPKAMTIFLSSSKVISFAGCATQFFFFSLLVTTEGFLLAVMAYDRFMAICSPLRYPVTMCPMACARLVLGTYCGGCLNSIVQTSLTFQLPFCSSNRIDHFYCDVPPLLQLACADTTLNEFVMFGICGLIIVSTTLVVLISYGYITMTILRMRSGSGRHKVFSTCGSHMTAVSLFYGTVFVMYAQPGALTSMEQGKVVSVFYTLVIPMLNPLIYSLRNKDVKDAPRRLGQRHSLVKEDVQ
Put shortly: as §1

The next experiment addresses T9, UniProt Q8VGV1.
T9 sequence (whole entry): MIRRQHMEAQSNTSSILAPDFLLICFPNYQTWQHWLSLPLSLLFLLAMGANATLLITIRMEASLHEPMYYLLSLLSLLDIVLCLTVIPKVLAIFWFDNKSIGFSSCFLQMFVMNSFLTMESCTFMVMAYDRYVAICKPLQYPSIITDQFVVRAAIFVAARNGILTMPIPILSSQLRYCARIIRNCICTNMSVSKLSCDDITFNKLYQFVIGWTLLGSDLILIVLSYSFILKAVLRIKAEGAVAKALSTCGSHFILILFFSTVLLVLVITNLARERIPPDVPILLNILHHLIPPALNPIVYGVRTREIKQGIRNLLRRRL
The procedure, abridged:
as §1
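Further: active if original authors judged signal statistically different from baseline.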

Regarding `C=CCOC(=O)Cc1ccccc1`, the “odorant receptor agonist call” value with UniProt Q8VGJ5 and with UniProt Q8VGP6 was “active” throughout. Also, the “odorant receptor agonist call” value with UniProt Q8VGL0, with UniProt Q8VGL7, in the experiment with UniProt Q8VGM2, with UniProt Q8VGQ3, with UniProt Q8VGT4 and with UniProt Q8VGU3 was “inactive” each time. In the experiment with UniProt Q8VGV1, the “odorant receptor agonist call” value was “inactive”.
